According to ChEMBL document CHEMBL4024779, “Novel Terminal Bipheny-Based Diapophytoene Desaturases (CrtN) Inhibitors as Anti-MRSA/VISR/LRSA Agents with Reduced hERG Activity” (J Med Chem, 2018):
Where a chain is given by its changes, count along the chain named. ≈ marks a conversion by molar mass, not a printed value. Calls of active or inactive are those of the source. No cut-off for these calls is given here.

Tests used:
[1] = biological target: T1, 4,4'-diapophytoene desaturase (4,4'-diaponeurosporene-forming) (Staphylococcus aureus (strain USA300)) (UniProt Q2FDU6); experiment: Inhibition of CrtN in methicillin-resistant Staphylococcus aureus LAC USA300 assessed as increase in H2O2-induced bacterial death by measuring survival rate preincubated for 24 hrs followed by H2O2 addition measured after 30 mins by serial dilution method (reference value: 29.0%)
T1 sequence (whole entry): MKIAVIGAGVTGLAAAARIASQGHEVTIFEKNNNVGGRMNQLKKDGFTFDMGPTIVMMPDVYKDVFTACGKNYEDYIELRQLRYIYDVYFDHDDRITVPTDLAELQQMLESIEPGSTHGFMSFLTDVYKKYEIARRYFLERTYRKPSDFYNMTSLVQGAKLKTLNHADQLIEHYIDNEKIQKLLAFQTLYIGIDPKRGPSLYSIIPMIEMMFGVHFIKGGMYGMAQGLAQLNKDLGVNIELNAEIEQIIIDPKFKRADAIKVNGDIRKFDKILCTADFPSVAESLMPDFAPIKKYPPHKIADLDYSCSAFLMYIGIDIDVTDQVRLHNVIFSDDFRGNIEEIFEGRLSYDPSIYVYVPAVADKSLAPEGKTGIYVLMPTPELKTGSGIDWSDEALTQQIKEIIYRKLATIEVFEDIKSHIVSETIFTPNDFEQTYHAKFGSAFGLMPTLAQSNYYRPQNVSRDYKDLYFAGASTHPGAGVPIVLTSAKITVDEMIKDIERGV
Summary of the method: (§1)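 Bacteria pretreated with 1 µM inhibitor or mock; N-acetylcysteine-treated cells served as control. Cells then exposed to 1.5% H2O2, and percent survival determined.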

[2] = biological target: T2, 4,4'-diapophytoene desaturase (4,4'-diaponeurosporene-forming) (Staphylococcus aureus (strain MW2)) (UniProt Q8NUQ6); experiment: Inhibition of CrtN in methicillin-resistant Staphylococcus aureus USA400 MW2 assessed as increase in H2O2-induced bacterial death by measuring survival rate preincubated for 24 hrs followed by H2O2 addition measured after 30 mins by serial dilution method (reference value: 28.7%); details: Staphylococcus aureus subsp. aureus MW2; summary of the method: as §1
T2 sequence (whole entry): T1 sequence (whole entry) with R500Q

[3] = biological target: T3, 4,4'-diapophytoene desaturase (4,4'-diaponeurosporene-forming) (Staphylococcus aureus (strain Mu50 / ATCC 700699)) (UniProt Q99R76); experiment: Inhibition of CrtN in methicillin-resistant Staphylococcus aureus Mu50 assessed as increase in H2O2-induced bacterial death by measuring survival rate at preincubated for 24 hrs followed by H2O2 addition measured after 30 mins by serial dilution method (reference value: 29.0%); details: Staphylococcus aureus subsp. aureus Mu50; summary of the method: as §1
T3 sequence (whole entry): T1 sequence (whole entry)

Staphylococcus aureus [4] = experiment: Chemo-sensitization activity in non-pigmented Staphylococcus aureus Newman assessed as increase in H2O2-induced bacterial death by measuring survival rate pre-incubated for 24 hrs followed by H2O2 addition measured after 30 mins by serial dilution method (reference value: 33.3%); type: functional
Summary of the method: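 S. aureus Newman was pre-incubated with 1 µM compound, with N-acetylcysteine as antioxidant control, or mock-treated. Cells were then exposed to 1.5% H2O2. Percent bacterial survival was compared with the mock-treated culture.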

Staphylococcus aureus [5] = experiment: Antibacterial activity against Staphylococcus aureus Newman after 24 hrs by broth dilution method; type: functional
[6] = biological target: 4,4'-diapophytoene synthase (Staphylococcus aureus, UniProt A9JQL9); experiment: Inhibition of CrtM in Staphylococcus aureus assessed as reduction in staphyloxanthin levels after 72 hrs by spectrophotometric method
Sequence of 4,4'-diapophytoene synthase (A9JQL9 whole entry): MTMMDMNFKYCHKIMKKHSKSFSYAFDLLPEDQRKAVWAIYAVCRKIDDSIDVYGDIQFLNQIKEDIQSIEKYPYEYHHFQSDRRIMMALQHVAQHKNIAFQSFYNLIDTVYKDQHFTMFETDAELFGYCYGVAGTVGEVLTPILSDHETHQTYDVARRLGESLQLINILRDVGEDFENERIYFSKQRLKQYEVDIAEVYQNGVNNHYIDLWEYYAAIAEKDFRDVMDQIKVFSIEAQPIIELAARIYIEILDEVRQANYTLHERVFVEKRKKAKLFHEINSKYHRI

Staphylococcus aureus [7] = experiment: In vivo anti-virulence activity against Staphylococcus aureus NRS271 infected in BALB/c mouse model assessed as reduction in bacterial load in kidney at 0.4 mg bid for 4.5 days administered orally 6 hrs post infection by serial dilution method relative to control; type: functional, organism-based
Staphylococcus aureus [8] = experiment: In vivo anti-virulence activity against Staphylococcus aureus Mu50 infected in BALB/c mouse model assessed as reduction in bacterial load in kidney at 0.4 mg bid for 4.5 days administered […] 6 hrs post infection by serial dilution method relative to control; type: functional, organism-based
Staphylococcus aureus [9] = experiment: In vivo anti-virulence activity against methicillin-resistant Staphylococcus aureus NRS271 infected in BALB/c mouse model assessed as reduction in bacterial load in heart at 0.4 mg bid for 4.5 days administered intraperitoneally 6 hrs post infection by serial dilution method; type: functional, organism-based
Staphylococcus aureus [10] = experiment: In vivo anti-virulence activity against methicillin-resistant Staphylococcus aureus LRSA202 infected in BALB/c mouse model assessed as reduction in bacterial load in heart at 0.4 mg bid for 3.5 days administered intraperitoneally 6 hrs post infection by serial dilution method relative to control; type: functional, organism-based
Summary of the method: (§2)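 Mice were infected by retro-orbital injection with LRSA56 (5.0 × 10^7 CFU) or LRSA202 (7.0 × 10^7 CFU). Compound was given intraperitoneally 6 h after infection. […] Log10 CFU was counted in kidneys and hearts, with groups compared by two-tailed Mann-Whitney test.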

Staphylococcus aureus [11] = experiment: In vivo anti-virulence activity against methicillin-resistant Staphylococcus aureus LRSA202 infected in BALB/c mouse model assessed as reduction in bacterial load in kidney at 0.1 mg bid for 3.5 days administered intraperitoneally 6 hrs post infection by serial dilution method relative to control; type: functional, organism-based; summary of the method: as §2
Staphylococcus aureus [12] = experiment: In vivo anti-virulence activity against methicillin-resistant Staphylococcus aureus LRSA202 infected in BALB/c mouse model assessed as reduction in bacterial load in kidney at 0.4 mg bid for 3.5 days administered intraperitoneally 6 hrs post infection by serial dilution method relative to control; type: functional, organism-based; summary of the method: as §2
Staphylococcus aureus [13] = experiment: In vivo anti-virulence activity against methicillin-resistant Staphylococcus aureus LRSA202 infected in BALB/c mouse model assessed as reduction in bacterial load in heart at 0.1 mg bid for 3.5 days administered intraperitoneally 6 hrs post infection by serial dilution method relative to control; type: functional, organism-based; summary of the method: as §2
Staphylococcus aureus [14] = experiment: In vivo anti-virulence activity against methicillin-resistant Staphylococcus aureus Mu50 infected in BALB/c mouse model assessed as reduction in bacterial load in heart at 0.4 mg bid for 4.5 days administered intraperitoneally 6 hrs post infection by serial dilution method; type: functional, organism-based
Liver = experiment: In-vitro intrinsic clearance in human liver microsomes at 2 uM after 60 mins in presence of NADPH by LC-MS/MS method; type: ADME, microsome; details: 1 h
[15] = Half life in human liver microsomes at 2 uM after 60 mins in presence of NADPH by LC-MS/MS method; type: ADME, microsome; details: liver microsomes
[16] = biological target: T4, 4,4'-diapophytoene desaturase (4,4'-diaponeurosporene-forming) (Staphylococcus aureus (strain Newman), UniProt O07855); experiment: Inhibition of Staphylococcus aureus Newman 6His-tagged CrtN expressed in Escherichia coli BL21 (DE3)/pET28a::CrtN assessed as reduction in staphyloxanthin levels using diapophytoene as substrate after overnight incubation by spectrophotometric analysis; design: species or system Staphylococcus aureus subsp. aureus str. Newman
T4 sequence (O07855 whole entry): T1 sequence (whole entry)

[17] = tested on: Trichophyton mentagrophytes; experiment: In vitro antifungal activity against Trichophyton mentagrophytes after 7 days by serial dilution method; type: functional; details: 168 h
[18] = biological target: T5, 4,4'-diapophytoene desaturase (4,4'-diaponeurosporene-forming) (Staphylococcus aureus (strain Mu50 / ATCC 700699), UniProt Q99R76); experiment: Inhibition of CrtN in methicillin-resistant Staphylococcus aureus Mu50 assessed as reduction in staphyloxanthin levels after 48 hrs by spectrophotometric method-based pigment inhibition assay; design: species or system Staphylococcus aureus subsp. aureus Mu50
T5 sequence (Q99R76 whole entry): T1 sequence (whole entry)

Trichophyton rubrum = experiment: In vitro antifungal activity against Trichophyton rubrum after 7 days by serial dilution method; type: functional; details: 168 h
Trichophyton verrucosum = experiment: In vitro antifungal activity against Trichophyton verrucosum after 7 days by serial dilution method; type: functional; details: 168 h
[19] = biological target: T6, 4,4'-diapophytoene desaturase (4,4'-diaponeurosporene-forming) (Staphylococcus aureus (strain MW2), UniProt Q8NUQ6); experiment: Inhibition of CrtN in methicillin-resistant Staphylococcus aureus USA400 MW2 assessed as reduction in staphyloxanthin levels after 48 hrs by spectrophotometric method-based pigment inhibition assay; design: species or system Staphylococcus aureus subsp. aureus MW2
T6 sequence (Q8NUQ6 whole entry): T1 sequence (whole entry) with R500Q

[20] = Aqueous solubility of compound after 24 hrs by HPLC method; type: physicochemical
Nannizzia gypsea = experiment: In vitro antifungal activity against Microsporum gypseum after 7 days by serial dilution method; type: functional; details: 168 h
[21] = biological target: T7, 4,4'-diapophytoene desaturase (4,4'-diaponeurosporene-forming) (Staphylococcus aureus (strain USA300), UniProt Q2FDU6); experiment: Inhibition of CrtN in methicillin-resistant Staphylococcus aureus LAC USA300 assessed as reduction in staphyloxanthin levels after 48 hrs by spectrophotometric method-based pigment inhibition assay
T7 sequence (Q2FDU6 whole entry): T1 sequence (whole entry)

[22] = biological target: Voltage-gated inwardly rectifying potassium channel KCNH2 (Homo sapiens, UniProt Q12809); experiment: Inhibition of human ERG expressed in CHO cells at -80 mV holding potential after 3 mins by QPatch test; type: cell-based
Sequence of Voltage-gated inwardly rectifying potassium channel KCNH2 (Q12809 whole entry): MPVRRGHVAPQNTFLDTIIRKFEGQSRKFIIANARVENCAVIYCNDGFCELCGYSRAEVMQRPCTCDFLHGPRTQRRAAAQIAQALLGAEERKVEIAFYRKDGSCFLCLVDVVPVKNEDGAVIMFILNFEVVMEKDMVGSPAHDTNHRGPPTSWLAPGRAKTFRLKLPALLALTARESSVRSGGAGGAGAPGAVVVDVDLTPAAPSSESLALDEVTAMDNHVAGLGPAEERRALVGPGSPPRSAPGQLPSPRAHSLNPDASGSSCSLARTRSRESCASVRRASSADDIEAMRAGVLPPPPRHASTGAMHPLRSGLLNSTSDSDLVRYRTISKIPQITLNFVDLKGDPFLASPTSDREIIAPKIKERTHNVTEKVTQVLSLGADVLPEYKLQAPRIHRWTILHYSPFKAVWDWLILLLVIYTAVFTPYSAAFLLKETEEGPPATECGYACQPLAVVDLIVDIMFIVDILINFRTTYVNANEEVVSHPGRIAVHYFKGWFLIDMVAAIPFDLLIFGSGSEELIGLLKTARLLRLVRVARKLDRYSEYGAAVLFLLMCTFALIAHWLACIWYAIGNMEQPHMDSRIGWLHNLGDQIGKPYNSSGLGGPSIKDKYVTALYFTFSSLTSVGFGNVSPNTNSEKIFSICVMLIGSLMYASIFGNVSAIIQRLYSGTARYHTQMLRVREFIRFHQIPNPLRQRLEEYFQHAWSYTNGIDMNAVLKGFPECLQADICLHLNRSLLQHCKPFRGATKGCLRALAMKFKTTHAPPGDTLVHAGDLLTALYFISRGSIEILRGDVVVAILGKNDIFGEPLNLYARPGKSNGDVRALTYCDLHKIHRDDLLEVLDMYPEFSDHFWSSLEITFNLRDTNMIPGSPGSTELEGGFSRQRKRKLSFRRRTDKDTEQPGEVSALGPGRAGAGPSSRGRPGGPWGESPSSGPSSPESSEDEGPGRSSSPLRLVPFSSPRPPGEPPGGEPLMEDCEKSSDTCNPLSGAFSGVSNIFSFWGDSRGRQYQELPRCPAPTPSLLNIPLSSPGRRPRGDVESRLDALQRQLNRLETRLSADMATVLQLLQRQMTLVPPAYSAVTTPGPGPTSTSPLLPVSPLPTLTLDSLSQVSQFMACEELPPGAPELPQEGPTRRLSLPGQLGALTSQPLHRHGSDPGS

[23] = Inhibition of CrtN in methicillin-resistant Staphylococcus aureus NRS271 assessed as reduction in staphyloxanthin levels after 48 hrs by spectrophotometric method-based pigment inhibition assay
Staphylococcus aureus [24] = experiment: In vivo anti-virulence activity against methicillin-resistant Staphylococcus aureus LRSA56 infected in BALB/c mouse model assessed as reduction in bacterial load in heart at 0.4 mg bid for 3.5 days administered intraperitoneally 6 hrs post infection by serial dilution method relative to control; type: functional, organism-based; summary of the method: as §2
Staphylococcus aureus [25] = experiment: In vivo anti-virulence activity against methicillin-resistant Staphylococcus aureus LRSA56 infected in BALB/c mouse model assessed as reduction in bacterial load in kidney at 0.4 mg bid for 3.5 days administered intraperitoneally 6 hrs post infection by serial dilution method relative to control; type: functional, organism-based; summary of the method: as §2

## CC(=O)N[C@@H](CS)C(=O)O [ACETYLCYSTEINE]
[1]
  Survival: 52%
[2]
  Survival: 54.3%
[3]
  Survival: 53%
Staphylococcus aureus [4]
  Survival: 51.3%

## OO [HYDROGEN PEROXIDE]
Staphylococcus aureus [5]
  MIC: 0.15%

## O=P(O)(O)C(CCCc1cccc(Oc2ccccc2)c1)S(=O)(=O)O (centres undefined)
[6]
  IC50: 110 nM

## CC(=O)NC[C@H]1CN(c2ccc(N3CCOCC3)c(F)c2)C(=O)O1
Staphylococcus aureus [7]
  Activity: Active
Staphylococcus aureus [8]
  Activity: Active
Staphylococcus aureus [9]
  Activity: Active
Staphylococcus aureus [10]
  Activity: Active
Staphylococcus aureus [11]
  Activity: Active
Staphylococcus aureus [12]
  Activity: Active
Staphylococcus aureus [13]
  Activity: Active
Staphylococcus aureus [14]
  Activity: Active

## Cc1ncc2n1-c1ccc(Cl)cc1C(c1ccccc1F)=NC2 [MIDAZOLAM]
Liver
  CLH: 330 µL/min/mg
[15]
  half-life at 2 µM: 4.2 min

## CN(C/C=C/c1ccc(C(F)(F)F)cc1)Cc1cccc2ccoc12.Cl
[16]
  IC50: 300 nM
[17]
  MIC80: > 64 µg/mL
[18]
  IC50: 0.4 nM
Trichophyton rubrum
  MIC80: 16 µg/mL
Trichophyton verrucosum
  MIC80: > 64 µg/mL
[19]
  IC50: 3.4 nM
[20]
  solubility at 24 h: 10000 µg/mL
Nannizzia gypsea
  MIC80: 32 µg/mL
[21]
  IC50: 5.5 nM
[22]
  IC50: 3700 nM
[23]
  IC50: 6.7 nM

## CN[C@H](CC(C)C)C(=O)N[C@H]1C(=O)N[C@@H](CC(N)=O)C(=O)N[C@H]2C(=O)N[C@H]3C(=O)N[C@H](C(=O)N[C@H](C(=O)O)c4cc(O)cc(O)c4-c4cc3ccc4O)[C@H](O)c3ccc(c(Cl)c3)Oc3cc2cc(c3O[C@@H]2O[C@H](CO)[C@@H](O)[C@H](O)[C@H]2O[C@H]2C[C@](C)(N)[C@H](O)[C@H](C)O2)Oc2ccc(cc2Cl)[C@H]1O
Staphylococcus aureus [24]
  Activity: Active
Staphylococcus aureus [8]
  Activity: Active
Staphylococcus aureus [10]
  Activity: Active
Staphylococcus aureus [25]
  Activity: Active
Staphylococcus aureus [12]
  Activity: Active
Staphylococcus aureus [14]
  Activity: Active

## CC[C@H]1OC(=O)[C@H](C)[C@@H](O[C@H]2C[C@@](C)(OC)[C@@H](O)[C@H](C)O2)[C@H](C)[C@@H](O[C@@H]2O[C@H](C)C[C@H](N(C)C)[C@H]2O)[C@](C)(O)C[C@@H](C)C(=O)[C@H](C)[C@@H](O)[C@]1(C)O [ERYTHROMYCIN]
Staphylococcus aureus [5]; Staphylococcus aureus, Newman, 24 h, read-out: MIC
  MIC: 0.125 µg/mL (≈ 0.17 µM)
